Screens deposited in PubChem BioAssay by several laboratories.
An excerpt weighted towards active compounds, which were near 9.2% of everything screened.
PTEN del growth: PTEN-deleted cell growth suppression. HCT116 PTEN-null viability, CellTiter-Glo, 60 h; stronger effect = lower value. viability, % at 10 µM. 140,000 tested, 1.2% active. AID 827;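 active = viability at or below a set limit, 4 SD under the median of all tested compounds, cut at about 3.7% in these data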;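 also: PTEN knockout HCT116 line with beta catenin targeted HCT116 as companion control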
Dynein cargo inh: blocks dynein driven cargo transport along microtubules; 220,000 tested, 0.47% active; AID 1381; z-score, hits read low; 3617.4 mouse cells, GR-EGFP nuclear translocation imaging; test concentration mostly 20 µM; stimulated with dexamethasone, 1 µM; stronger effect = lower value;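 active = plate z-score of nuclear minus cytoplasmic receptor signal below a set negative limit, without overly bright fluorescence or cell loss, cut at about -3.5 in these data, passing the limit was not always enough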;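 also: z-score of nuclear minus cytoplasmic ring GR-EGFP intensity difference per well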
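medium = tetracycline-free induction medium containing charcoal-stripped FBS | also added = 1.0 µM final dexamethasone stimulus | schedule = 48 h induction, 1 h compound, 30 min dex at 37 °C | technique = fixed, Hoechst-stained cells imaged at 10x for EGFP | measure = GR-EGFP nuclear translocation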
L major viab: Leishmania major promastigote growth inhibition. Leishmania major promastigotes, resazurin fluorescence viability. inhibition, % at 10 µM. 200,000 tested, 9% active; in the data active = inhibition above about 50%;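 also: promastigotes grown with compound for 44 hours at 28 °C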
bCat KO growth: beta-catenin-lacking colon tumor cell growth suppression. HCT116 beta-catenin knockout viability, CellTiter-Glo, 60 h; stronger effect = lower value. viability, % at 10 µM. 140,000 tested, 1.5% active;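 active = viability at or under a set limit, the compound median less 4 SD, cut at about 6% in these data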;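 also: 0% = Hyamine 1622 control at 20 µM and 100% = untreated cell control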
Autophagy mod: alters autophagy in cells | MEF GFP-LC3 puncta imaging; test concentration mostly 10 µM | calls only at 10 µM (by protocol) | 190,000 tested, 0.98% active;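 active = percentage of spot-positive cells more than 3 SD above its plate mean, without a fluorescence outlier flag or 80% toxicity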;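 also: spot-positive cell cutoff set from DMSO-treated cells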
L major 1uM: blocks Leishmania major promastigote growth at 1 uM, repeat screen; shares compounds with L major viab; L. major promastigote growth, resazurin fluorescence, 48 h; inhibition, % at 1 µM; 1,100 tested, 13% active; AID 1258;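 active = inhibition above about 50% in both repeat tests, limit read from the data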
* marks the source's active call; other numbers are inactive results; i = inactive; . = no result given; + = active, no number.

SMILES	PTEN del growth	Dynein cargo inh	L major viab	bCat KO growth	Autophagy mod	L major 1uM
CCOC(=O)COc1ccc(/C=C2/SC(=Nc3ccccc3)N(Cc3cccnc3)C2=O)cc1OC	83	-1.4	60*	91	i	-8
CCc1ccc2oc(-c3ccc(OC)cc3)cc(=Nc3c(C)n(C)n(-c4ccccc4)c3=O)c2c1	.	-1.3	90*	.	i	1
COc1ccc(CSC(=N)N)cc1[N+](=O)[O-]	16	-0.2	8	14	i	.
O=S(=O)(Oc1ccccc1N1CCCCC1)c1ccccc1	.	-0.94	.	.	.	.
COc1ccc(-c2noc(CSc3nnc(Cc4ccccc4)n3-c3cccc(C)c3)n2)cc1OC	73	0.7	54*	86	i	.
Cc1ccc([N+](=O)[O-])cc1S(=O)(=O)N1CCNCC1	.	-0.36	-6	.	i	.
CN(C)c1ccc(-c2nnn(CC(=O)NCc3ccc4c(c3)OCO4)n2)cc1	.	0.2	10	.	i	.
OCCN1CCN(C(=S)c2ccc(Br)cc2)CC1	96	0.43	68*	87	i	-2
N#C/C(=C\Nc1ccccc1O)c1nc2ccccc2o1	16	-1.4	79*	22	i	-78
O=C(Cc1ccccc1)Nc1ccc(NC(=O)c2cccs2)cc1	.	1.8	-6	.	i	.
c1ccc(-c2nc(-c3cccs3)[nH]c2-c2ccccc2)cc1	68	-0.28	53*	74	i	8
COC(=O)C1=C(C(=O)OC)SC2(S1)C(C(=O)OC)=C(C(=O)OC)SC1=C2c2cccc(C)c2NC1(C)C	82	-0.2	100*	47	i	6
CCn1cc([N+](=O)[O-])c(C(=O)Nc2nc(-c3ccc(C)c(C)c3)c(C)s2)n1	70	0.79	-2	88	i	.
C(=C\c1ccccc1)/C=N/Nc1nc(N2CCOCC2)nc(N2CCOCC2)n1	100	1.2	0	98	i	.
COc1ccc(-c2csc(Nc3ncccc3C)n2)cc1OC	102	-0.33	31	102	i	.
Cc1csc(/N=C/c2ccc([N+](=O)[O-])cc2)n1	97	-0.18	52*	98	i	-3
CC(C)[C@H](NS(=O)(=O)/C=C/c1ccccc1)C(=O)OCC(=O)NC(N)=O	.	1.1	.	.	.	.
CCCCCC(=O)NC(=S)Nc1ccc2oc(=O)ccc2c1	.	0.038	6	.	i	.
CCn1c(C(=O)NCc2cccnc2)cc2sc(Cl)cc21	100	-0.49	81*	96	i	2
Cn1c(C(=O)N2CCc3ccccc3C2)cc2c(=O)n3ccccc3nc21	75	3.7	97*	80	i	-9
COc1ccc(CNC(=O)NC(C)(C)c2cccc(C(C)(C)NC(=O)NCc3ccc(OC)cc3)c2)cc1	90	0.95	-4	96	i	.
CC(C)(C)n1nnnc1CN(Cc1cccnc1)Cc1ccccc1Cl	85	-0.14	75*	90	i	3
CCOc1ccc2nc(N3C(=O)/C(=C/c4ccccc4)NC3=S)sc2c1	58	-0.43	-2	52	+	.
O=C1c2ccccc2-c2onc3ccc(Oc4ccccc4)c1c23	1.5*	-0.9	100*	1.9*	+	-13
Cc1cc(C)cc(C(=O)N(NC(=O)Nc2ccc(Cl)cc2)C(C)(C)C)c1	21	2.2	98*	30	i	-11
SMILES	PTEN del growth	Dynein cargo inh	L major viab	bCat KO growth	Autophagy mod	L major 1uM
CCOC(=O)C1=C(C)NC(=O)NC1c1ccc(Br)s1 (stereo not drawn)	96	0.14	66*	98	i	-9
COc1ccccc1N1CCN(C2CCN(C(=O)c3cccc(F)c3)CC2)CC1	91	-0.61	82*	95	i	-17
O=C(Nc1nc(-c2ccccc2)cs1)C1CCCN(S(=O)(=O)c2ccccc2)C1 (stereo not drawn)	18	-0.37	45	14	i	.
COc1ccc(C2C(=O)N(C3CCCCC3)CC(=O)N2Cc2ccc3c(c2)OCO3)cc1 (stereo not drawn)	62	-0.65	91*	68	i	-14
OCCSc1nc(-c2ccccc2)nc2c1CCC2	88	0.48	52*	93	i	-13
O=C(O)CN1C(=O)c2ccc(Oc3ccc4c(c3)C(=O)N(CC(=O)O)C4=O)cc2C1=O	.	0.94	.	.	.	.
Cc1ccc(NC(=S)c2nc3ccccc3[nH]2)cc1	21	0.36	70*	34	i	-4
Cc1sc2nc(CN(Cc3cccs3)C(=O)NC3CCCCC3)[nH]c(=O)c2c1C	53	0.73	53*	64	i	2
COc1ccccc1CN=c1c([N+](=O)[O-])nn(-c2ccc3c(c2)OCCO3)n1O	70	0.2	98*	71	i	14
Cc1ccc(S(=O)(=O)NC(CCc2ccccc2)CC(=O)C(C)(C)C)cc1 (stereo not drawn)	51	0.026	8	43	i	.
Cn1c(-c2ccc(C=O)s2)nc2c3ccccc3c3ccccc3c21	7	0.77	68*	25	i	-17
Cc1ccccc1OCc1nc(-c2ccc(NC(=O)c3ccco3)cc2)no1	94	0.87	3	87	i	.
Nc1ccc(Nc2ccccc2N)cc1	67	-1.1	99*	76	i	0
C#CCSc1nsc(SCC#C)c1C#N	5	-0.51	94*	2.7*	i	-14
COP(=O)(CC(=O)c1ccccc1)CC(=O)c1ccccc1	.	0.62	-8	.	i	.
N#Cc1cc(Oc2cccc3cccnc23)c(-n2nnc3ccccc32)cc1C#N	22	-1.4	69*	13	i	-10
COc1ccc(Cl)cc1C(=O)CSc1nc(N)cc(N)n1	102	-0.64	9	103	i	.
CCOC(=O)C(=O)N1CCC(C(=O)OCC)CC1	.	-0.93	.	.	.	.
Cc1cnc(SCc2cnc(C)nc2N)nc1	.	-0.78	-5	.	i	.
COc1c(/C=N/NC(N)=S)c(C)nn1-c1ccccc1	98	0.38	58*	106	i	-6
CC(C)(C)c1ccc(-c2nc(NCc3cccnc3)c3ccccc3n2)cc1	76	0.86	80*	69	i	.
Nc1cnc(Nc2ccc(Br)cc2)nc1N	.	-0.55	.	.	.	.
CN(C)CCOc1ccccc1Cc1ccccc1	82	0.4	100*	91	i	89*
N#CC1=C(Nc2ccccc2)SC=C(c2ccc(Cl)c(Cl)c2)N=C1N1CCOCC1	52	-0.38	100*	63	i	-14
Cc1ccccc1Cn1nnc(C(=O)Nc2cccc(C)c2C)c1N	76	0.47	95*	78	i	-15
O=c1c(C=NCCN2CCNCC2)c(-c2ccccc2)[nH]n1-c1ccc([N+](=O)[O-])cc1	.	-5.2	101*	.	i	28
COc1ccc(N2CCN(C(CNC(=O)C(C)(C)C)c3cccnc3)CC2)cc1 (stereo not drawn)	.	1.3	10	.	i	.
